Records with an inconclusive call do not appear.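 Rule for the calls, unless noted: active = viability increase at or above a cutoff of the median across tested compounds plus 3 SD (cut at about 8.5% in these data, passing the limit was not always enough); inconclusive = some gains above the cutoff, reason not given; inactive = the rest.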
How the values were obtained:
[1] = S. cerevisiae growth inhibition in permissive medium (OD615), pilot counter-assay for S. cerevisiae lifespan shortening project, permissive growth control (AID 705;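 active = growth inhibition above 25% in both replicates, a cutoff set 3 SD above the mean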); conditions: OD615, 24 h, at 10 µM, stronger effect = higher value
Method in brief: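 System: S. cerevisiae with engineered DeaD lifespan system / Measured by: absorbance (optical density) at 615 nm / Read-out: reduction in yeast growth (OD615) / Times: 4 h cell pre-growth, 24 h exposure at 30 °C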

[2] = S. cerevisiae growth inhibition in restrictive medium, OD615, pilot screen, restrictive growth control, yeast lifespan reduction project (AID 706;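 active = growth inhibition above a set limit, 3 SD over mean compound inhibition, in both replicates, cut at about 43% in these data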;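 note: modified DeaD lifespan yeast strain shifted to restrictive glucose medium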); conditions: OD615, 48 h, at 10 µM, stronger effect = higher value
Method in brief: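 System: Engineered S. cerevisiae DeaD strain | Buffer or medium: Glucose-based CSMM-D restrictive medium | Schedule: 4 h pre-incubation, 48 h exposure at 30 °C | Technique: Optical density at 615 nm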

[3] = doxorubicin toxicity protection in MRP-1 cells – H69AR cells, CellTiter-Glo, duplicate, MRP-1 activator project, pilot screen (AID 807); conditions: H69AR viability with doxorubicin, CellTiter-Glo luminescence; at 10 µM; stronger effect = higher value;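 note: compound pretreatment 18-22 h then 72 h combined with doxorubicin; 0% = doxorubicin alone and 100% = vehicle without doxorubicin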
[4] = viability of HCT116 without oncogenic beta-catenin – human colon tumor cells, pilot screen (AID 823;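 active = cell viability at or below a set limit in both duplicate runs, the limit being the all-compound median minus 4 SD, cut at about 23% in these data, passing the limit was not always enough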;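 note: 0% = wells killed by 20 µM Hyamine and 100% = untreated DMSO cell wells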); conditions: HCT116 beta-catenin knockout viability, CellTiter-Glo, 60 h; at 10 µM; stronger effect = lower value
[5] = viability of PTEN-null HCT116 cells – cell-based, HCT116 clonal line, CellTiter-Glo, pilot screen (AID 824;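 active = viability at or below 27.92% in each of two runs, the all-compound median minus 4 SD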;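 note: 0% = 20 µM Hyamine control and 100% = vehicle cell control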); conditions: HCT116 PTEN-deleted viability, 60 h, at 10 µM, stronger effect = lower value
[6] = RAM pathway blockade in budding yeast – dse1pr::URA3 reporter, 5-FOA selection, pilot screen (AID 869;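 active = inhibition over a set limit, the all-compound mean plus 3 SD, in both replicate runs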;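 note: 0% = DMSO wells with no growth and 100% = 10 µM 1-NA-PP1 with full growth; RAM network block rescues cells from 5-FOA so hits raise OD615 growth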); conditions: S. cerevisiae dse1pr::URA3 5-FOA growth, OD615, 2 d; at 10 µM; stronger effect = higher value; strain carries analog-sensitive mutant Cbk1 kinase
[7] = RAM signaling pathway blockade in yeast – S. cerevisiae, Pdr1DBD-CYC8 efflux-inhibited sensitized strain, primary screen (AID 1298;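 active = RAM network inhibition above 8.4% in each of two replicates, 3 SD over the compound average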;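 note: 0% = DMSO untreated cells without growth and 100% = 10 µM 1-NA-PP1 full growth; higher means more yeast growth rescued from 5-FOA killing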); conditions: S. cerevisiae cbk1-as DSE1-URA3 strain, 5-FOA growth OD615, 2 d; at 50 µM; stronger effect = higher value

COc1cccc(NS(=O)(=O)c2nc3nc(C)cc(C)n3n2)c1
inactive: growth inhibition [1] -10.2% | growth inhibition [2] -2.87% | viability increase [3] -1.57% | viability [4] 108% | viability [5] 98.9% | inhibition [6] 2.01% | RAM network inhibition [7] -1%

CCN(CC)S(=O)(=O)c1ccc(-c2nnco2)cc1
inactive: growth inhibition [1] -23.5% | growth inhibition [2] -16.6% | viability increase [3] -0.57% | viability [4] 100% | viability [5] 97.9% | inhibition [6] 3.09% | RAM network inhibition [7] 1.46%

CCOC(=O)c1nnc2cc(-c3ccccc3)nn2c1C
inactive: growth inhibition [1] 3.76% | growth inhibition [2] 16% | viability increase [3] 0.86% | viability [4] 93.6% | viability [5] 95.3% | inhibition [6] 1.5% | RAM network inhibition [7] 0.86%

Cn1nc(-c2ccc(Cl)cc2)c2cc(C(=O)N3CCN(C(=O)c4ccco4)CC3)sc21
inactive: growth inhibition [1] 5.26% | growth inhibition [2] 15.6% | viability increase [3] -6.46% | viability [4] 66.6% | viability [5] 66.2% | inhibition [6] 0.755% | RAM network inhibition [7] 4.92%

Cc1ccc(Cl)cc1NC(=O)COC(=O)C1CCCC1
inactive: growth inhibition [1] -22% | growth inhibition [2] -14.1% | viability increase [3] -0.05% | viability [4] 99.1% | viability [5] 94.4% | inhibition [6] 1.32% | RAM network inhibition [7] 1.69%

COc1ccc(C(c2sc3nc(C)nn3c2O)N2CCC(O)CC2)cc1OC (configuration not stated)
inactive: growth inhibition [1] 4.24% | growth inhibition [2] 0.32% | viability increase [3] -0.06% | viability [4] 106% | viability [5] 100% | inhibition [6] 1.38% | RAM network inhibition [7] 5.56%

O=C(Cn1ncc2c(=O)oc3ccccc3c21)N(Cc1ccco1)C1CCCCC1
inactive: growth inhibition [1] -4.29% | growth inhibition [2] -1.01% | viability increase [3] -4.59% | viability [4] 92.5% | viability [5] 94.6% | inhibition [6] 2.71% | RAM network inhibition [7] 5.12%

CCCOc1ccc(C2c3c(oc4cc(C)c(C)cc4c3=O)C(=O)N2CCCN2CCOCC2)cc1 (configuration not stated)
inactive: growth inhibition [1] 8% | growth inhibition [2] 1.72% | viability increase [3] -2.28% | viability [4] 81.9% | viability [5] 89% | inhibition [6] 0.075% | RAM network inhibition [7] 0.73%

CCCC(=O)Nc1ccccc1-c1nnc(SC)[nH]c1=O
inactive: growth inhibition [1] -10.4% | growth inhibition [2] 1.72% | viability increase [3] -2.76% | viability [4] 113% | viability [5] 99.3% | inhibition [6] 1.06% | RAM network inhibition [7] 1.27%

O=C(Nc1nccs1)c1cc(S(=O)(=O)N2CCOCC2)ccc1Cl
inactive: growth inhibition [1] -0.79% | growth inhibition [2] -2.65% | viability increase [3] -3.96% | viability [4] 97.8% | viability [5] 91% | inhibition [6] 1.35% | RAM network inhibition [7] 4.18%

Cn1c(=O)[nH]c(=O)c2c1nc(N1CCCC1)n2CC(O)COc1ccccc1 (configuration not stated)
inactive: growth inhibition [1] -10.3% | growth inhibition [2] -7.92% | viability increase [3] -2.57% | viability [4] 100% | viability [5] 102% | inhibition [6] 2.5% | RAM network inhibition [7] 1.94%

CCOC(=O)C1=C(CS(=O)(=O)c2ccccc2)NC(=O)NC1c1ccccc1OCC (configuration not stated)
inactive: growth inhibition [1] -15.1% | growth inhibition [2] -5.42% | viability increase [3] 0.13% | viability [4] 98.7% | viability [5] 101% | inhibition [6] 2.07% | RAM network inhibition [7] -0.04%

Cc1ccc(-c2nc(CS(=O)CC(=O)NCCCN3CC(C)CC(C)C3)c(C)o2)cc1 (configuration not stated)
inactive: growth inhibition [1] -14.2% | growth inhibition [2] -13.2% | viability increase [3] -4.27% | viability [4] 77.5% | viability [5] 79.1% | inhibition [6] 0.255% | RAM network inhibition [7] 2.65%

Cc1ccc(N2C(=O)C(Cl)=C(NCCO)C2=O)c(C)c1
inactive: growth inhibition [1] -4.71% | growth inhibition [2] -2.88% | viability increase [3] -2.47% | viability [4] 105% | viability [5] 100% | inhibition [6] 2.02% | RAM network inhibition [7] 8.82%

Cc1cc(C(=O)N2CCN(Cc3ccc4c(c3)OCO4)CC2)on1
inactive: growth inhibition [1] -6.71% | growth inhibition [2] -10.4% | viability increase [3] 0.9% | viability [4] 97.2% | viability [5] 105% | inhibition [6] 1.79% | RAM network inhibition [7] 2.8%

CC1CN(CCC(=O)Nc2ccc3c(c2)CCC3)CC(C)O1 (configuration not stated)
inactive: growth inhibition [1] -3.75% | growth inhibition [2] -3.82% | viability increase [3] -0.55% | viability [4] 97.5% | viability [5] 93% | inhibition [6] 0.995% | RAM network inhibition [7] 6.16%

Nc1cc(=O)[nH]c(SCc2nc3ccccc3n2Cc2ccccc2)n1
inactive: growth inhibition [1] -2.77% | growth inhibition [2] 17% | viability increase [3] -0.14% | viability [4] 90.4% | viability [5] 89% | inhibition [6] 0.71% | RAM network inhibition [7] 6.17%

COC(=O)C1C(C(C)C)N(c2ccccc2)OC1(C)O (configuration not stated)
inactive: growth inhibition [1] -11.8% | growth inhibition [2] -7.98% | viability increase [3] -4.25% | viability [4] 103% | viability [5] 96.9% | inhibition [6] 0.93% | RAM network inhibition [7] 1.66%

COc1ccc(Cc2nnc(Nc3ccc(C)cc3C)[nH]c2=O)cc1
inactive: growth inhibition [1] -10.4% | growth inhibition [2] -12.6% | viability increase [3] -1.16% | viability [4] 91.2% | viability [5] 94.2% | inhibition [6] 1.08% | RAM network inhibition [7] 7.16%

Cc1ccccc1NC(=O)NCCN1C(=O)C2C3C=CC(C3)C2C1=O (configuration not stated)
inactive: growth inhibition [1] -7.87% | growth inhibition [2] 1.59% | viability increase [3] -2.01% | viability [4] 103% | viability [5] 102% | inhibition [6] 0.745% | RAM network inhibition [7] 1.46%

COc1ccc(-c2nc(CSCC(=O)N3CCN(C4CCCCC4)CC3)c(C)o2)cc1OC
inactive: growth inhibition [1] -5.55% | growth inhibition [2] 7.03% | viability increase [3] -1.54% | viability [4] 87.8% | viability [5] 96.3% | inhibition [6] 1.04% | RAM network inhibition [7] 2.38%

CCOC(=O)c1c(NC(=O)c2cccs2)sc2c1CCCC2
inactive: growth inhibition [1] -6.96% | growth inhibition [2] -21.1% | viability increase [3] -4.82% | viability [4] 101% | viability [5] 83.5% | inhibition [6] 3.56% | RAM network inhibition [7] 8%

CN(CC(=O)NC1CCCCCCC1)S(=O)(=O)c1cccc2cccnc12
inactive: growth inhibition [1] 0.055% | growth inhibition [2] 0.405% | viability increase [3] -1.32% | viability [4] 93.2% | viability [5] 87.1% | inhibition [6] 1.26% | RAM network inhibition [7] 2.33%

CCOC(=O)c1cc(NC(=O)NCc2ccco2)c(C)nc1C
inactive: growth inhibition [1] -7.98% | growth inhibition [2] -25.8% | viability increase [3] -3.46% | viability [4] 105% | viability [5] 99.3% | inhibition [6] 1.57% | RAM network inhibition [7] 4.38%

Cc1nc2ccccc2n1-c1ccccc1
inactive: growth inhibition [1] -0.46% | growth inhibition [2] 10.2% | viability increase [3] 0.08% | viability [4] 89.1% | viability [5] 96.4% | inhibition [6] 0.185% | RAM network inhibition [7] 4.25%

CCOC(=O)N1CCC(NC(=O)CCc2c(C)nc3c(c(C)nn3-c3ccccc3)c2C)CC1
inactive: growth inhibition [1] -8.02% | growth inhibition [2] 0.22% | viability increase [3] -1.37% | viability [4] 100% | viability [5] 89.5% | inhibition [6] 2.38% | RAM network inhibition [7] 4.08%

CCn1c(-c2ccc(N)cc2)nc2ccccc21
inactive: growth inhibition [1] -7.32% | growth inhibition [2] 7.48% | viability increase [3] -3.43% | viability [4] 103% | viability [5] 83.5% | inhibition [6] 1.18% | RAM network inhibition [7] 0.72%

Cc1ccccc1-n1c(Cn2c(=O)sc3ccccc32)nnc1SCC(=O)N1CCOCC1
inactive: growth inhibition [1] -5.92% | growth inhibition [2] -11.6% | viability increase [3] -1.91% | viability [4] 102% | viability [5] 100% | inhibition [6] 1.56% | RAM network inhibition [7] 1.01%

Cc1cc(NC(=O)c2ccccc2)sc1C
inactive: growth inhibition [1] -5.22% | growth inhibition [2] 3.02% | viability increase [3] -3.69% | viability [4] 70.7% | viability [5] 70% | inhibition [6] -1.59% | RAM network inhibition [7] -1.89%

COC(=O)c1nc2cc(C)ccn2c1F
inactive: growth inhibition [1] 0.67% | growth inhibition [2] 0.595% | viability increase [3] -1.42% | viability [4] 105% | viability [5] 94.3% | inhibition [6] 2.7% | RAM network inhibition [7] 0.79%

COc1ccc(Cl)cc1N(CC(=O)N1CCC(C)CC1)S(C)(=O)=O
inactive: growth inhibition [1] 5.7% | growth inhibition [2] 0.85% | viability increase [3] -1.75% | viability [4] 96.6% | viability [5] 92.7% | inhibition [6] 0.155% | RAM network inhibition [7] 1.72%

CCn1nnc(NC(=O)c2ccc(C(C)(C)C)cc2)n1
inactive: growth inhibition [1] -24.7% | growth inhibition [2] -6.88% | viability increase [3] -0.53% | viability [4] 90.2% | viability [5] 90.9% | inhibition [6] 1.79% | RAM network inhibition [7] -0.37%

Cc1ccc(N(CC(N)=O)C2SC(=O)N(C)C2=O)cc1 (configuration not stated)
inactive: growth inhibition [1] -11.9% | growth inhibition [2] -7.83% | viability increase [3] -2.96% | viability [4] 97.8% | viability [5] 102% | inhibition [6] 1.09% | RAM network inhibition [7] 3.14%

COC(=O)c1cc(Nc2cc(C)nc3ncnn23)cc(C(=O)OC)c1
inactive: growth inhibition [1] 7.62% | growth inhibition [2] 11% | viability increase [3] -3.2% | viability [4] 108% | viability [5] 97.1% | inhibition [6] 1.31% | RAM network inhibition [7] 1.36%

Cn1c(=O)n(C)c2cc(S(=O)(=O)O)ccc21
inactive: growth inhibition [1] 5.19% | growth inhibition [2] 4.85% | viability increase [3] -1.08% | viability [4] 97% | viability [5] 95% | inhibition [6] 1.38% | RAM network inhibition [7] 0.76%

O=C(Cc1n[nH]c(=O)c2ccccc12)NCc1ccccn1
inactive: growth inhibition [1] -3.9% | growth inhibition [2] -19.5% | viability increase [3] -0.08% | viability [4] 103% | viability [5] 99% | inhibition [6] 1.48% | RAM network inhibition [7] 2.08%
